Data set [1] concerns the target Integrin alpha-4/beta-1 (Homo sapiens, UniProt P05556+P13612). The data set is described as follows: Inhibition of binding of alpha4beta1 integrin receptor expressed in human Ramos cells to immobilized VCAM1. It counts as cell-based.
Data set [2] has as its target T1, Integrin alpha-4/beta-7 (Homo sapiens, UniProt P13612+P26010).
T1 sequence (P13612 whole entry): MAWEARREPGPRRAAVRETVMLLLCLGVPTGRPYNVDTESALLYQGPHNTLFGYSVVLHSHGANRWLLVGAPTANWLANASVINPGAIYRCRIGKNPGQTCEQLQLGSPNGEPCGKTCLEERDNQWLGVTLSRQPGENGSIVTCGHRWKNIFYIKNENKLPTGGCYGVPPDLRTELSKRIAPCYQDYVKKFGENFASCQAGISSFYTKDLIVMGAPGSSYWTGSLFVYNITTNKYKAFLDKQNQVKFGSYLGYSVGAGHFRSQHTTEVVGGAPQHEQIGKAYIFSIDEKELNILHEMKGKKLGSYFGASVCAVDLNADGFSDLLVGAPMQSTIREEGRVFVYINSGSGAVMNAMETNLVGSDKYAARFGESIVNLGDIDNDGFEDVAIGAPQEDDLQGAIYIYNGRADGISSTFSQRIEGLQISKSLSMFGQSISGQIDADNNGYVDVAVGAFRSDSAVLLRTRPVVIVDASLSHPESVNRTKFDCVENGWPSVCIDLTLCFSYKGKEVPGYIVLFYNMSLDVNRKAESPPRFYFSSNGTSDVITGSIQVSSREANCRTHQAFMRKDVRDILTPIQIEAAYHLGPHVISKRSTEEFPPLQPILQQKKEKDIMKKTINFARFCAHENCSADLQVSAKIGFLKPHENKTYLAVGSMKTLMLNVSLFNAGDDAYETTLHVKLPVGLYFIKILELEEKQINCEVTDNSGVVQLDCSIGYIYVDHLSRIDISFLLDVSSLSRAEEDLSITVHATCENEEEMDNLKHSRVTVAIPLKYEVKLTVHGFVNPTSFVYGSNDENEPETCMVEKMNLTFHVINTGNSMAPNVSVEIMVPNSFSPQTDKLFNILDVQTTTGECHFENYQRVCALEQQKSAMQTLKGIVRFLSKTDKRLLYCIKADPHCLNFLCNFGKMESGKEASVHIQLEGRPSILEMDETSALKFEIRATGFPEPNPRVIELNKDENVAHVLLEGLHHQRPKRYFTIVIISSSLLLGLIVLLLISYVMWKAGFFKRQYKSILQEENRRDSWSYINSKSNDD
T1 sequence (P26010 whole entry): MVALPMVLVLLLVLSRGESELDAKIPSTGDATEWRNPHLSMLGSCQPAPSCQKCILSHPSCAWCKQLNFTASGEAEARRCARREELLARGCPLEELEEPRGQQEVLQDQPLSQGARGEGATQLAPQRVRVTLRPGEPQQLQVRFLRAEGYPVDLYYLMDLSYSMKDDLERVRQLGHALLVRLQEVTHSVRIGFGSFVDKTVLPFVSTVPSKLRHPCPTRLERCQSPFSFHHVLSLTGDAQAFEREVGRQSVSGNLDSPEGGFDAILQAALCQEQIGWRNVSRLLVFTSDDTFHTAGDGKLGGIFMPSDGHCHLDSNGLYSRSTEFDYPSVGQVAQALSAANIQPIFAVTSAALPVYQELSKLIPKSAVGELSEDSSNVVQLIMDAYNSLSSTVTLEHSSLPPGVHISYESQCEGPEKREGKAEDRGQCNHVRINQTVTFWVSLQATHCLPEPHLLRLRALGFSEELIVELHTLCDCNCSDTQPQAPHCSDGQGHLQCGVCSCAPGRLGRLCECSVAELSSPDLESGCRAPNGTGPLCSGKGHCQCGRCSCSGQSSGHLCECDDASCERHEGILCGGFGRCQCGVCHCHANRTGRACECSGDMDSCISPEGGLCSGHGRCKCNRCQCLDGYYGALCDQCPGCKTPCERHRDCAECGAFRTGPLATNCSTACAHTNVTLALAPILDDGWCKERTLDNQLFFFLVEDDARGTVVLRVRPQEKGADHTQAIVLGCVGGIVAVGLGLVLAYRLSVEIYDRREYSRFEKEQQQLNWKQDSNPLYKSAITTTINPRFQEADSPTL
The data set is described as follows: Inhibition of binding of alpha-4-beta-7 integrin receptor expressed in human K562 cells to immobilized MAdCAM1. Format: cell-based.

The nature of data set [3]: AUC in rat at 30 mg/kg, po. It counts as ADME, organism-based. Also on record: dose 30 mg/kg, route oral. The settings on record: plasma. In outline: (§1)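 Rats were given 3 mg/kg iv or 30 mg/kg by oral gavage (oral vehicle 10% PEG 400 in PBS, pH 7.0-7.5). Heparinized blood was sampled after dosing and the plasma stored at -70 °C. Analysis was by LC-MS-MS with multiple reaction monitoring, using plasma calibration standards of 0.01-10 µM (LOQ 0.01 µM). For ester prodrugs, the parent acid was quantified. AUC was taken after oral dosing and t1/2 after iv dosing.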

Data set [4] is described as follows: Half life in rat at 3 mg/kg, iv. The settings on record: in vivo. It counts as ADME, organism-based. Also noted: dose 3 mg/kg, route intravenous. Summed up:
as §1

Data set [5] can be described thus: Oral bioavailability in rat at 30 mg/kg, po and 3 mg/kg, iv. Format: ADME, organism-based. The settings on record: in vivo. In outline: as §1
Data set [6] in a line: Clearance in rat at 3 mg/kg, iv. The note with it: in vivo. It counts as ADME, organism-based. Also on record: dose 3 mg/kg, route intravenous. Summed up: as §1
The nature of data set [7]: Volume of distribution in rat at 3 mg/kg, iv. Format: ADME, organism-based. Also on record: dose 3 mg/kg, route intravenous. The note with it: in vivo, read-out: Vdss. In outline:
as §1

Data set [8] can be described thus: Inhibition of adhesion of human Ramos cell to TNF-alpha-stimulated HUVEC cells mediated by VCAM1. It counts as functional, cell-based.
A short description of data set [9]: Inhibition of adhesion of human U937 cell to LPS-stimulated HUVEC cells mediated by ICAM1/VCAM1. Format: functional, cell-based.
Data set [10] is described as follows: Inhibition of adhesion of human HL60 cell to TNF-alpha-stimulated HUVEC cells mediated by ELAM1. It counts as functional, cell-based.
Data set [11] concerns Mus musculus. The data set is described as follows: Inhibition of DSS-induced colitis in mouse at 60 mg/kg, po after 7 days. It counts as functional. The settings on record: 168 h. Summed up:
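Female Balb/c mice, 11-14 weeks old (n = 10/group), drank 5% DSS in tap water ad libitum for 7 days, freshly changed daily. Oral gavage at 60 mg/kg in 10% PEG 400 in D5W, or vehicle alone, began on the day of induction and continued twice daily for 7 days. Colons were then dissected. The macroscopic score combined colon shrinkage, stool consistency and colon damage.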

The values that follow come from ChEMBL document CHEMBL1148523, “Synthesis and biological evaluation of novel pyridazinone-based alpha4 integrin receptor antagonists” (J Med Chem, 2006).

Broadly, the IC50 is the concentration needed to halve the response being measured. One may read the AUC as the area under the concentration-time curve, a measure of exposure. One may read the half-life as the time needed for the level to fall by half in the phase considered. Low readings indicate fast loss, high ones slow loss. What is called bioavailability is dose-corrected exposure relative to a reference, in per cent. A higher bioavailability goes with good availability. For orientation: clearance means the rate of elimination divided by the concentration. The low end stands for a low capacity for elimination, the high end for a high capacity for elimination. A word on the inhibition in vivo: it is the change of the read-out against control, counted positive when it falls. Read a high inhibition in vivo as a strong effect.

Bounds are passed on as bounds.

Integrin alpha-4/beta-1, sequence (P05556 whole entry, one chain of several): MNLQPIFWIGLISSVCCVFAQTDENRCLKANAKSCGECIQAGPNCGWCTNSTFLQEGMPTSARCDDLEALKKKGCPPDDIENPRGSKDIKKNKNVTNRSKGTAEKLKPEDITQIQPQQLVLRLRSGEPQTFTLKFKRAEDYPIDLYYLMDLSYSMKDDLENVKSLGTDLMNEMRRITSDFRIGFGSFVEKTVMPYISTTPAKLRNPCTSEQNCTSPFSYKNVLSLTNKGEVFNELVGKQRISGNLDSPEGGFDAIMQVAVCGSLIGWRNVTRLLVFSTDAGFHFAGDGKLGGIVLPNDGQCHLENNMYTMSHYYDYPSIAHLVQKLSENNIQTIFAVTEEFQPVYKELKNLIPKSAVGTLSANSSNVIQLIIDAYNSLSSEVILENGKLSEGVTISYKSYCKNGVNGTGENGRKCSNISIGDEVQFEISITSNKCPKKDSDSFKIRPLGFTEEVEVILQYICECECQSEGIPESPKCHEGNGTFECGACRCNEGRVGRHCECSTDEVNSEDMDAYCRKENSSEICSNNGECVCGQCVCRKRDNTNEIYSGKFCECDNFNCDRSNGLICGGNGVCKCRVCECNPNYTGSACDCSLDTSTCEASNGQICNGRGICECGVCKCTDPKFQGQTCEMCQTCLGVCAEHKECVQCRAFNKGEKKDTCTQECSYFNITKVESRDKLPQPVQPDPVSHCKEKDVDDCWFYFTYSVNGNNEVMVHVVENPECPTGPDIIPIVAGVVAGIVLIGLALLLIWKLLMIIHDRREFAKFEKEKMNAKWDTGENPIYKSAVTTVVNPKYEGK

`CCOc1cnn(C)c(=O)c1-c1ccc(C[C@H](NC(=O)c2c(Cl)cccc2Cl)C(=O)O)cc1`: the IC50 is 170 nM in [1] and 2 nM in data set [2].

For the molecule `COc1cnn(CCO)c(=O)c1-c1ccc(C[C@H](NC(=O)c2c(Cl)cccc2Cl)C(=O)O)cc1`, the IC50 in data set [1] stood at 130 nM.

Regarding `COc1cnn(C2CCCCC2)c(=O)c1-c1ccc(C[C@H](NC(=O)c2c(Cl)cccc2Cl)C(=O)O)cc1`, the IC50 was above 5000 nM in [1] and 330 nM in data set [2].

Molecule `Cn1ncc(O)c(-c2ccc(C[C@H](NC(=O)c3c(Cl)cccc3Cl)C(=O)O)cc2)c1=O` came in with an IC50 in [2] of 49 nM.

`COC(=O)[C@H](Cc1ccc(-c2c(OC)cnn(C)c2=O)cc1)NC(=O)c1c(Cl)cccc1Cl`: in data set [3], the AUC is 1.7 µM·h. This molecule had a half-life in data set [4] of 42 min. In [5], this molecule gave a bioavailability of 8%.

Turning to `COc1cnn(C)c(=O)c1-c1ccc(C[C@H](NC(=O)c2c(Cl)cccc2Cl)C(=O)OCCO)cc1`, in data set [3], the AUC worked out at 3.3 µM·h. The half-life in data set [4] is 60 min. Besides, in data set [5], the bioavailability turned out to be 7%.

As to `COc1cnn(C)c(=O)c1-c1ccc(C[C@H](NC(=O)N(C)CC(C)C)C(=O)OCCO)cc1`, the AUC in data set [3] was 47 µM·h. Further, the half-life in data set [4] was 24 min. Also, the bioavailability in data set [5] amounted to 14%.

As for `Cn1ncc(OC2CCCCC2)c(-c2ccc(C[C@H](NC(=O)c3c(Cl)cccc3Cl)C(=O)O)cc2)c1=O`, the IC50 in data set [1] was determined as 150 nM.

In [1], `COc1cnn(C)c(=O)c1-c1ccc(C[C@H](NC(=O)OC(C)(C)C)C(=O)O)cc1` registered an IC50 above 5000 nM.

With `COc1cnn(Cc2ccccc2)c(=O)c1-c1ccc(C[C@H](NC(=O)c2c(Cl)cccc2Cl)C(=O)O)cc1`, the IC50 in [2] is 100 nM. This lies in the sub-micromolar range.

`CCOC(=O)[C@H](Cc1ccc(-c2c(OC)cnn(C)c2=O)cc1)NC(=O)c1c(Cl)cccc1Cl` returned an AUC in [3] of 2.3 µM·h. The same molecule displayed a bioavailability in data set [5] of 4%.

With `COc1cnn(CCO)c(=O)c1-c1ccc(C[C@H](NC(=O)OC(C)(C)C)C(=O)O)cc1`, the AUC in data set [3] stood at 1.6 µM·h. Moreover, in data set [4], the half-life was 12 min. Also, the figures for the IC50 in [1] and in data set [2] were above 5000 nM and 110 nM, respectively. Moreover, the bioavailability in data set [5] turned out to be 1%. The molecule further displayed a clearance in data set [6] of 6 mL/min/kg. Moreover, the Vd in [7] was 0.11 L/kg.

Take `COc1cnn(C)c(=O)c1-c1ccc(C[C@H](NC(=O)c2c(Cl)cccc2Cl)C(=O)O)cc1`: the figures for the IC50 in [8], in data set [9] and in data set [10] were 43 nM, 14 nM and below 5 nM, respectively. Besides, the AUC in data set [3] was 0.5 µM·h. In addition, the half-life in [4] is 12 min. For the same molecule, the bioavailability in data set [5] turned out to be 1%. Also, in data set [6], the clearance is 22 mL/min/kg. The Vd in [7] turned out to be 0.4 L/kg.

In data set [1], `Cn1ncc(OCCN2CCOCC2)c(-c2ccc(C[C@H](NC(=O)c3c(Cl)cccc3Cl)C(=O)O)cc2)c1=O` displayed an IC50 of 66 nM. This counts as double-digit nanomolar.

In [1], `COc1cnnc(O)c1-c1ccc(C[C@H](NC(=O)c2c(Cl)cccc2Cl)C(=O)O)cc1` gave an IC50 of 1000 nM.

With `COc1cnn(C)c(=O)c1-c1ccc(C[C@H](NC(=O)N(C)C)C(=O)O)cc1`, the IC50 was above 5000 nM in data set [1] and 1500 nM in [2].

`COC(=O)N[C@@H](Cc1ccc(-c2c(OC)cnn(C)c2=O)cc1)C(=O)O` displayed an IC50 in [1] above 5000 nM.

Molecule `CCCN(C(=O)N[C@@H](Cc1ccc(-c2c(OC)cnn(C)c2=O)cc1)C(=O)O)c1ccccc1` registered an IC50 in data set [1] above 5000 nM.

For `Cn1ncc(OC(F)F)c(-c2ccc(C[C@H](NC(=O)c3c(Cl)cccc3Cl)C(=O)O)cc2)c1=O`, the figures for the IC50 in [1] and in [2] were 280 nM and 8 nM, respectively.

Regarding `COc1cnn(CCO)c(=O)c1-c1ccc(C[C@H](NC(=O)OC(C)(C)C)C(=O)OCCO)cc1`, the AUC in [3] amounted to 51 µM·h. In [4], this molecule had a half-life of 66 min. The same molecule had a bioavailability in data set [5] of 31%. The molecule further yielded an inhibition in vivo at 60 mg/kg in data set [11] of 54%.

With `COc1cnn(C)c(=O)c1-c1ccc(C[C@H](NC(=O)N(C)CC(C)C)C(=O)O)cc1`, the AUC in [3] is 5.2 µM·h. This molecule also had a half-life in data set [4] of 54 min. In data set [1], this molecule registered an IC50 of 1800 nM. The molecule also showed a bioavailability in data set [5] of 3%. Moreover, the clearance in data set [6] came out at 7.8 mL/min/kg. In addition, the Vd in [7] came to 0.19 L/kg.

As to `Cn1ncc(N2CCCC2)c(-c2ccc(C[C@H](NC(=O)c3c(Cl)cccc3Cl)C(=O)O)cc2)c1=O`, the IC50 in data set [1] amounted to 110 nM.
